Experimental data published in PMC6447450 (Structure (London, England : 1993), 2019).
Entries after “also recorded” stand apart in the source; their conditions may differ.

Experiments:
[1] = tested on: Bfl-1, Mcl-1, Bcl-xL, Bcl-w, and Bcl-2; assay: Yeast-surface display FACS binding to five Bcl-2 family paralogs; parameters: species or system human; settings: for selectivity of Mcl-1 binders among Bcl-2 family paralogs (in words): Mcl-1 versus Bfl-1, Bcl-xL
Method in brief: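 Myc-tagged human Mcl-1 (172-327), Bfl-1 (1-151), Bcl-2 (1-217), Bcl-w (1-164) and Bcl-xL (1-209) tested at 1000, 100, 10 and 1 nM on peptide-displaying yeast induced in galactose medium for 20-24 hr at 30 °C. Display detected with anti-HA and bound target with anti-c-myc (15 min, 4 °C), then APC anti-mouse and PE anti-rabbit (15 min, 4 °C, dark). Read-out: FACS median binding signal of expression-positive cells.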

Mcl-1 = Mcl-1 (Homo sapiens, UniProt Q07820); assay: Yeast-surface display FACS binding to Mcl-1
Mcl-1, sequence (Q07820 172-327): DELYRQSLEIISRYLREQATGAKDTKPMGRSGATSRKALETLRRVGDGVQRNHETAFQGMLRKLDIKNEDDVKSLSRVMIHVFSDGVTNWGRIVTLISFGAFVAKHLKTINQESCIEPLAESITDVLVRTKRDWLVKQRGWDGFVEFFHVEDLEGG

Bfl-1 = molecular target: T1, Bfl-1 (Homo sapiens, UniProt Q16548); assay: Yeast-surface display FACS binding to Bfl-1
T1 sequence (Q16548 1-151): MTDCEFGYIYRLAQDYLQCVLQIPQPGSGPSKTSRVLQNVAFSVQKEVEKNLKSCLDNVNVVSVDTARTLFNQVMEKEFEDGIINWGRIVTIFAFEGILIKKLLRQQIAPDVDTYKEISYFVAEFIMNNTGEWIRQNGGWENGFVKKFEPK

Substance: APYLEQVARTLLHIGMEINEALR- [dM6]
- binding to Bcl-2 family members (in words) ([1]; yeast-surface display FACS, Bfl-1, Mcl-1, Bcl-xL): not binding to any of the Bcl-2 family members we tested
- binding to target Mcl-1 (in words) (Mcl-1): did not bind to their targets with high affinity

Substance: APKEKEVAETLRKIGEEINEALK- [dM1]
- selectivity of Mcl-1 binders among Bcl-2 family paralogs (in words) ([1]; yeast-surface display): selective

Substance: APKEKEVARTLIKIGEEINEALK- [dM5]
- selectivity of Mcl-1 binders among Bcl-2 family paralogs (in words) ([1]; yeast-surface display): selective

Substance: -QWVREIAAGLRRAADDVNAQVER [FS2, reference compound]
- selectivity for Bfl-1 ([1]; Bfl-1 versus Mcl-1, Bcl-xL, yeast-surface display): > 100 fold

Substance: -SYIDKIADLIDKVVEEINSKLE- [dF6]
- binding to target Bfl-1 (in words) (Bfl-1): did not bind to their targets with high affinity; also recorded: did not bind tightly to Bfl-1
